{"source": "paper PMC2193294", "about": "(The Journal of Experimental Medicine, 2001)", "key": {"vWF [1]": {"test_system": "vWF", "test": "vWF reductase activity: collagen binding activity / vWF antigen ratio in vitro", "type": "biochemical, human", "how_it_was_run": "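Plasma from a TTP patient (plasmapheresis; centrifuged 2,000 g, 20 min, 4°C) was used at 10 μl with 90 μl Hepes-buffered saline containing 1 mM CaCl2. The buffer held purified human platelet TSP-1 (0.001–100 μg/ml; purified in 0.1 or 2 mM CaCl2 buffers, quantified by A280) or HMEC-1 conditioned medium. Incubation was 1 or 24 h at 37°C. Aliquots were diluted 10-fold and assayed for collagen binding and vWF antigen, giving a ratio. Triplicates, mean and SD.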"}, "vWF [2]": {"test_system": "vWF", "test": "Formation of new thiols in vWF", "type": "biochemical, human"}, "vWF [3]": {"test_system": "vWF", "conditions": "cited from earlier work"}, "vWF [4]": {"test_system": "vWF", "test": "Binding of TSP-1 to vWF", "set-up": "species or system human", "how_it_was_run": "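vWF (5 μg/ml in 0.1 M NaHCO3, pH 8.3) adsorbed to wells overnight at 4°C, then blocked with 2% BSA in HBS (90 min, 37°C). Control wells were BSA-blocked only, with 10 μg/ml TSP-1. TSP-1 (0–10 μg/ml) in Hepes/NaCl/1 mM CaCl2/1 mM MgCl2, pH 7.4, with 0, 5 or 20 mM NEM, 30 min RT with shaking. Wells washed with 1 M NaCl buffer. Detection: anti-TSP-1 mAb HB8432 (10 μg/ml), then peroxidase anti-mouse (1:1,000). Triplicates, mean and SD.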"}, "activated platelets": {"test_system": "activated platelets", "conditions": "cited from earlier work"}, "[5]": {"conditions": "cited from earlier work"}, "collagen": {"test_system": "collagen", "conditions": "cited from earlier work"}, "vWF [6]": {"test_system": "vWF", "type": "biochemical, human"}, "plasma vWF": {"test_system": "plasma vWF", "test": "Reduction in average multimer size of plasma vWF in mice", "type": "in vivo", "conditions": "Balb c mice, 1 mg/kg i.p., 24 h, P < 0.05", "how_it_was_run": "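Balb c mice aged 7–9 wk, n = 4 per group with 2 male and 2 female each, were given buffer vehicle or purified human platelet TSP-1 at 1 mg/kg as a 0.1 ml i.p. injection. After 24 h, EDTA plasma was collected by cardiac puncture. Plasma was assayed in triplicate for vWF collagen binding activity and vWF antigen, using anti-rat vWF polyclonal antibodies. Multimer size was expressed as the collagen binding/antigen ratio.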"}, "[7]": {"test": "Plasma concentration of human TSP-1 in mice after injection", "type": "in vivo", "conditions": "Balb c mice, 1 mg/kg i.p., 24 h after injection, TSP-1 ELISA", "how_it_was_run": "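Balb c mice (7–9 wk; 2 male, 2 female per group) received purified human platelet TSP-1 at 1 mg/kg as a 0.1 ml i.p. injection. EDTA blood was taken by cardiac puncture 24 h later. Human TSP-1 was measured by sandwich ELISA: HB8432 capture (5 μg/ml, pH 9.6, overnight at 4°C), BSA block, diluted plasma 30 min RT, biotin-HB8432 (5 μg/ml), then StreptABComplex/HRP (1:100). Standards were TSP-1-depleted plasma spiked with platelet TSP-1; the assay was linear over 1–100 ng/ml.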"}, "platelet aggregation": {"test_system": "platelet aggregation", "conditions": "high fluid shear; cited from earlier work"}}}
{"molecule": "O=C(O)CN(CCN(CC(=O)O)CC(=O)O)CC(=O)O", "note": "[EDTA, reference compound]", "values": [{"measurement": "effect of EDTA (chelation of Ca2+) on vWF reductase activity of TSP-1", "setting": "vWF [1]; not shown", "result": "ablated the vWF reductase activity of TSP-1"}, {"measurement": "effect of EDTA on TSP-1–facilitated formation of free thiols in vWF", "setting": "vWF [2]; not shown", "result": "ablated TSP-1–facilitated formation of free thiols in vWF"}, {"measurement": "effect of EDTA on vWF reductase activity in endothelial cell–conditioned medium", "setting": "vWF [3]", "result": "inhibited"}]}
{"molecule": "CCN1C(=O)C=CC1=O", "note": "[NEM, N-ethylmaleimide, reference compound]", "values": [{"measurement": "TSP-1/vWF complex formation vs NEM concentration", "setting": "vWF [4]; NEM 0, 5, 20 mM, 30 min, room temperature", "result": "Complex formation increased with increasing NEM concentration"}]}
{"molecule": "large vWF multimers: large multimers of von Willebrand factor", "values": [{"measurement": "affinity for activated platelets vs monomeric fragments", "setting": "activated platelets", "result": "~100", "unit": "fold"}, {"measurement": "affinity for activated platelets vs small multimers", "setting": "activated platelets", "result": "up to 10 fold"}, {"measurement": "ristocetin cofactor activity per unit antigen vs small multimers", "setting": "[5]", "result": "considerably higher"}]}
{"molecule": "multimeric vWF: multimeric von Willebrand factor", "values": [{"measurement": "collagen binding affinity vs monomeric vWF fragments", "setting": "collagen", "result": "~100", "unit": "fold"}]}
{"molecule": "thrombospondin-1 [TSP-1]", "values": [{"measurement": "average multimer size of plasma vWF", "setting": "vWF [6]; TSP-1 added to TTP2 and TTP3 patient plasmas (not shown)", "result": "reduced the average multimer size of the plasma vWF"}, {"measurement": "very large vWF multimers", "setting": "vWF [6]; TTP1 patient plasma, 1 h, 37°C, 1% agarose gel", "result": "the very large multimers were lost"}, {"measurement": "dependence of TSP-1–mediated reduction in vWF multimer size", "setting": "vWF [1]; TTP1 plasma, TSP-1 0.001 to 100 μg/ml, 1 or 24 h, 37°C", "result": "concentration and time dependent"}, {"measurement": "vWF reducing activity of three different preparations of platelet TSP-1", "setting": "vWF [1]; not shown", "result": "had the same vWF reducing activity"}, {"measurement": "optimal TSP-1 concentration for reduction of vWF in 1 h", "setting": "vWF [1]; purified TSP-1, ∼1 μg/ml plasma vWF, 1 h", "result": "~0.1", "unit": "µg/mL"}, {"measurement": "optimal TSP-1 concentration for reduction of vWF in 24 h", "setting": "vWF [1]; purified TSP-1, ∼1 μg/ml plasma vWF, 24 h", "result": "~0.01", "unit": "µg/mL"}, {"measurement": "binding of TSP-1 to wells not coated with vWF", "setting": "vWF [4]; 10 μg/ml TSP-1, BSA-blocked wells", "result": "no binding"}, {"measurement": "dependence of MPB incorporation on TSP-1 concentration", "setting": "vWF [2]; TSP-1 0.01 to 100 μg/ml, 60 min, 37°C", "result": "the incorporation increased with increasing TSP-1 concentration"}, {"measurement": "formation of new thiols in vWF (MPB incorporation)", "setting": "vWF [2]; purified human vWF 2 μg/ml, 60 min, 37°C, TSP-1 0.01 to 100 μg/ml or HMEC-1–conditioned medium, MPB 100 μM", "result": "resulted in incorporation of MPB into vWF"}, {"measurement": "average multimer size of plasma vWF vs buffer vehicle", "setting": "plasma vWF", "result": "significantly lower"}, {"measurement": "concentration of human TSP-1 in mouse plasma", "setting": "[7]", "result": "~1000", "unit": "ng/mL"}]}
{"molecule": "unusually large vWF multimers: unusually large vWF multimers secreted by endothelial cells", "values": [{"measurement": "induction of platelet aggregation vs largest plasma forms", "setting": "platelet aggregation", "result": "more effective"}]}
